Key:
HEK293 = assay: Cytotoxicity against human ERG transfected HEK293 cells after 24 hrs by MTT assay; assay type: cell-based; details: HEK293, 24 h
Procedure, shortened: (§1)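 MTT viability assay in hERG-transfected HEK293 cells and in HT-29 cells exposed to probe. Half-maximal inhibitory concentration was derived for each cell line and reported as mean ± deviation.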

HT-29 = assay: Cytotoxicity against human HT-29 cells after 24 hrs by MTT assay; assay type: cell-based; details: HT-29, 24 h; procedure, shortened: as §1
[1] = target: T1, Voltage-gated inwardly rectifying potassium channel KCNH2 (Homo sapiens, UniProt Q12809); assay: Displacement of [3H] dofetilide from human ERG channel expressed in HEK293 cell membranes incubated for 2 hrs by scintillation counting analysis
[2] = target: T1, Voltage-gated inwardly rectifying potassium channel KCNH2; assay: Binding affinity to human ERG channel expressed in HEK293 cells assessed as fluorescence signal at 0.5 uM incubated for 10 mins by fluorescence microscopic imaging analysis; assay type: cell-based; details: hek293, 10 min
Procedure, shortened: (§2)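 Live-cell fluorescence microscopy of hERG-transfected HEK293 cells or HT-29 colorectal cancer cells incubated with probe at 0.5 μM. Images were taken in bright field and in the GFP channel. Probe photophysics were characterised at 10 μM in PBS, pH 7.4.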

[3] = target: T1, Voltage-gated inwardly rectifying potassium channel KCNH2; assay: Binding affinity to human ERG channel expressed in HEK293 cells assessed as fluorescence signal at 0.5 uM incubated for 10 mins by fluorescence microscopic imaging analysis in presence of astemizole; assay type: cell-based; details: hek293, 10 min
Procedure, shortened: (§3)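 Competition imaging in hERG-transfected HEK293 or HT-29 cells. Cells were co-incubated with 100 μM astemizole and 0.5 μM probe, then imaged by fluorescence microscopy in bright field and the GFP channel. Cell autofluorescence, with and without astemizole, was checked separately.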

[4] = target: T1, Voltage-gated inwardly rectifying potassium channel KCNH2; assay: Binding affinity to ERG channel in human HT-29 cells assessed as fluorescence signal at 0.5 uM incubated for 10 mins by fluorescence microscopic imaging analysis; assay type: cell-based; details: ht-29, 10 min; procedure, shortened: as §2
[5] = target: T1, Voltage-gated inwardly rectifying potassium channel KCNH2; assay: Binding affinity to ERG channel in human HT-29 cells assessed as fluorescence signal at 0.5 uM incubated for 10 mins by fluorescence microscopic imaging analysis in presence of astemizole; assay type: cell-based; details: ht-29, 10 min; procedure, shortened: as §3

T1 sequence (Q12809 whole entry): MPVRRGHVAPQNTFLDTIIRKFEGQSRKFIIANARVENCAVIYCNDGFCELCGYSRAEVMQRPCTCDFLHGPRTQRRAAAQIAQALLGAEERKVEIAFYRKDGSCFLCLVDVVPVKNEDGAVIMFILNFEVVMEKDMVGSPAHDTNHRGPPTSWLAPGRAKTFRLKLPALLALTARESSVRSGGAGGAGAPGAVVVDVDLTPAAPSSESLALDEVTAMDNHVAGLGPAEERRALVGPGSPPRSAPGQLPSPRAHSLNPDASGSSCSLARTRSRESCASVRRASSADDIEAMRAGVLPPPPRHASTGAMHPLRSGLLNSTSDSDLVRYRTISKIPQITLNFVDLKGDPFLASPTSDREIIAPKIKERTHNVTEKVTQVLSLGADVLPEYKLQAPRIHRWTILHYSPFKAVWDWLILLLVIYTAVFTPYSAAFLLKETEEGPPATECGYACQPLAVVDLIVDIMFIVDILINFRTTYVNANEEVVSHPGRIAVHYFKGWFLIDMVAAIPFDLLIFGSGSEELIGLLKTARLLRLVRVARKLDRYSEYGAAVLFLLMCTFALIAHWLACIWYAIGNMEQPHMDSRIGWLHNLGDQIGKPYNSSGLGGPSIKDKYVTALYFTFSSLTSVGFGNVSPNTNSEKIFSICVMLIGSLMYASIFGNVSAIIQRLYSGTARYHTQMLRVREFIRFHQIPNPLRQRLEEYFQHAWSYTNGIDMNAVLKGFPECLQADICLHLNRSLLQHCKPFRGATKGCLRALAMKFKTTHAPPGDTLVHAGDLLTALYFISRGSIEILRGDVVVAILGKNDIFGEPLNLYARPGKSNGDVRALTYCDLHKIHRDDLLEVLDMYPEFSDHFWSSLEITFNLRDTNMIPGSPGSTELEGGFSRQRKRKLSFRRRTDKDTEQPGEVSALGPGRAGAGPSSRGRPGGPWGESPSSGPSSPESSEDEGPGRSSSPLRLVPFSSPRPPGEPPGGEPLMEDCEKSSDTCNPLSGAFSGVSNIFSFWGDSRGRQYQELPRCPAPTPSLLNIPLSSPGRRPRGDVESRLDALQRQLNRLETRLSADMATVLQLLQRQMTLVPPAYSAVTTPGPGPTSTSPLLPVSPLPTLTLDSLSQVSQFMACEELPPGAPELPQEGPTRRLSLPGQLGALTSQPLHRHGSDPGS

Row | SMILES | IC50 (HEK293) [µM] | IC50 (HT-29) [µM] | IC50 [1] [nM] | Ki [1] [nM] | Activity [2] | Activity [3] | Activity [4] | Activity [5]
1 | COc1ccc(CCN2CCC(Nc3nc4ccccc4n3Cc3ccc(F)cc3)CC2)cc1 [ASTEMIZOLE] | 5.1 | 15.4 | – | – | – | – | – | –
2 | CCN(CC)c1ccc2cc(C(=O)NCCCCN3CCC(Nc4nc5ccccc5n4Cc4ccc(F)cc4)CC3)c(=O)oc2c1 | 4.7 | 9.9 | – | – | – | – | – | –
3 | CC(=O)Nc1ccc2c3c(cccc13)C(=O)N(CCCCN1CCC(Nc3nc4ccccc4n3Cc3ccc(F)cc3)CC1)C2=O | 7.2 | 18.6 | – | – | – | – | – | –
4 | O=[N+]([O-])c1ccc(NCCCCN2CCC(Nc3nc4ccccc4n3Cc3ccc(F)cc3)CC2)c2nonc12 | 12.5 | 36.1 | 25 | 12 | Active | Not Active | Active | Not Active
